Laboratory results as given in ChEMBL document CHEMBL4680156, “Discovery of novel pyrido-pyrrolidine hybrid compounds as alpha-glucosidase inhibitors and alternative agent for control of type 1 diabetes” (Eur J Med Chem, 2020).
The source made the active and inactive calls. No cut-off for these calls is given here.

What was measured:
[1] = Stability in rat liver microsomes assessed as CYP450-mediated drug degradation by measuring proportion of compound metabolised at 1 uM up to 60 mins in presence of NADPH by LC-MS/MS analysis; assay type: ADME; settings: read-out: Drug degradation
Summary of the method: (§1)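 Liver microsomes (1.0 mg protein/mL) were incubated with compound at 1 μM; reactions were started with 1 mM NADPH. No-NADPH incubations (0 and 60 min) served as stability controls. Reactions were stopped at 0, 5, 15, 30 and 60 min with ice-cold acetonitrile containing internal standard, then centrifuged. Parent loss was tracked by LC-MS/MS.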

[2] = biological target: Cytochrome P450 (Homo sapiens, UniProt P04798+P05177+P05181+P08684+P10632+P10635+P11509+P11712+P13584+P20813+P20815+P20853+P24462+P24903+P33260+P33261+P51589+P78329+P98187+Q02928+Q08477+Q16678+Q16696+Q5TCH4+Q6VVX0+Q7Z449+Q8TAV3+Q96SQ9+Q9HB55); assay: Stability in human liver microsomes assessed as CYP450-mediated drug degradation by measuring proportion of compound metabolised at 1 uM up to 60 mins in presence of NADPH by LC-MS/MS analysis; assay type: ADME; settings: read-out: Drug degradation; summary of the method: as §1
[3] = tested on: Saccharomyces cerevisiae; assay: Binding affinity to Saccharomyces cerevisiae alpha-glucosidase assessed as decrease in fluorescence intensity at 6.25 to 25 ng/ml after 30 mins by spectrofluorometric method; settings: dose 6.25-25 ng/ml
Summary of the method: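 Yeast α-glucosidase (1.5 U) was pretreated with compound at 6.25 and 25 ng/ml for 30 min at 37 °C. Intrinsic Trp fluorescence was excited at 295 nm and the emission (peak 330 nm) recorded at 298 K. Quenching was scored against free enzyme.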

[4] = tested on: Rattus norvegicus; assay: Antidiabetic activity against STZ-induced type 1 diabetic Sprague-Dawley rat model assessed as decrease in fasting blood glucose level at 60 mg/kg, po administered once daily for 28 days; assay type: functional, organism-based; settings: time 28.0 day
Summary of the method: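 Male Sprague-Dawley rats (250–320 g, 8–10 weeks) were given STZ 70 mg/kg ip once in 0.1 mmol/L citrate buffer, pH 4.5. Rats with random glucose >125 mg/dl at 4 days were counted diabetic. Dosing was 60 mg/kg in 0.5% saline by gavage once daily for 4 weeks, n=6 per group. After a 6 h fast, tail blood glucose was read by glucometer. Data are mean ± SD; 2-way ANOVA.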

[5] = Inhibition of Saccharomyces cerevisiae alpha-glucosidase using PNPG as substrate incubated for 10 mins by spectrophotometric method
[6] = tested on: Rattus norvegicus; assay: Decrease in post prandial glucose level in type 1 diabetic Sprague-Dawley rat model at 60 mg/kg, po administered once daily for 28 days; settings: time 28.0 day
[7] = tested on: Saccharomyces cerevisiae; assay: Binding affinity to Saccharomyces cerevisiae alpha-glucosidase assessed as protein with beta-sheet structure at 0.32 ug/ml by CD spectroscopic method (reference value: 68%); settings: dose 0.32 µg/ml
Summary of the method: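 Compound was added at different concentrations to yeast α-glucosidase (30 U/ml). CD spectra were taken with 3 accumulations (negative bands at 209 and 222 nm). α-Helix and β-sheet content were estimated with secondary-structure estimation software.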

[8] = Drug recovery in mouse plasma at 10 uM after 6 hrs by LC-MS/MS analysis; assay type: ADME, cell-free; settings: read-out: Drug recovery
Summary of the method: (§2)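 Equilibrium dialysis: plasma with compound at 10 μM final on one side, 100 mM sodium phosphate pH 7.4 on the other. Equilibrated at 37 ± 1 °C for 6 h with shaking at 500 rpm. Both sides were sampled, proteins precipitated with organic solvent, and supernatants analysed by LC-MS/MS.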

[9] = Competitive inhibition of Saccharomyces cerevisiae alpha-glucosidase using PNPG as substrate incubated for 10 mins by Lineweaver-Burk plot analysis
Summary of the method: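 Yeast α-glucosidase kinetics used pNPG at 1, 2, 3, 4 and 5 mM without inhibitor or with inhibitor at 2 and 10 μM, at 37 °C. Absorbance read at 420 nm. Mode of inhibition came from Km/Vmax changes on Lineweaver–Burk double-reciprocal plots; Ki derived […].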

[10] = tested on: Saccharomyces cerevisiae; assay: Potency index, ratio of acarbose IC50 to test compound IC50 for inhibition of Saccharomyces cerevisiae alpha-glucosidase using PNPG as substrate incubated for 10 mins by spectrophotometric method
[11] = Half life in mouse liver microsomes at 1 uM up to 60 mins in presence of NADPH by LC-MS/MS analysis; assay type: ADME, Microsome; summary of the method: as §1
[12] = Intrinsic clearance in rat liver microsomes at 1 uM up to 60 mins in presence of NADPH by LC-MS/MS analysis; assay type: ADME, Microsome; settings: 1 h; summary of the method: as §1
[13] = biological target: T1, Alpha-mannosidase (Canavalia ensiformis, UniProt C0HJB3); assay: Inhibition of jack bean alpha-mannosidase using […] as substrate incubated for 10 mins by spectrophotometric method
T1 sequence (C0HJB3 whole entry): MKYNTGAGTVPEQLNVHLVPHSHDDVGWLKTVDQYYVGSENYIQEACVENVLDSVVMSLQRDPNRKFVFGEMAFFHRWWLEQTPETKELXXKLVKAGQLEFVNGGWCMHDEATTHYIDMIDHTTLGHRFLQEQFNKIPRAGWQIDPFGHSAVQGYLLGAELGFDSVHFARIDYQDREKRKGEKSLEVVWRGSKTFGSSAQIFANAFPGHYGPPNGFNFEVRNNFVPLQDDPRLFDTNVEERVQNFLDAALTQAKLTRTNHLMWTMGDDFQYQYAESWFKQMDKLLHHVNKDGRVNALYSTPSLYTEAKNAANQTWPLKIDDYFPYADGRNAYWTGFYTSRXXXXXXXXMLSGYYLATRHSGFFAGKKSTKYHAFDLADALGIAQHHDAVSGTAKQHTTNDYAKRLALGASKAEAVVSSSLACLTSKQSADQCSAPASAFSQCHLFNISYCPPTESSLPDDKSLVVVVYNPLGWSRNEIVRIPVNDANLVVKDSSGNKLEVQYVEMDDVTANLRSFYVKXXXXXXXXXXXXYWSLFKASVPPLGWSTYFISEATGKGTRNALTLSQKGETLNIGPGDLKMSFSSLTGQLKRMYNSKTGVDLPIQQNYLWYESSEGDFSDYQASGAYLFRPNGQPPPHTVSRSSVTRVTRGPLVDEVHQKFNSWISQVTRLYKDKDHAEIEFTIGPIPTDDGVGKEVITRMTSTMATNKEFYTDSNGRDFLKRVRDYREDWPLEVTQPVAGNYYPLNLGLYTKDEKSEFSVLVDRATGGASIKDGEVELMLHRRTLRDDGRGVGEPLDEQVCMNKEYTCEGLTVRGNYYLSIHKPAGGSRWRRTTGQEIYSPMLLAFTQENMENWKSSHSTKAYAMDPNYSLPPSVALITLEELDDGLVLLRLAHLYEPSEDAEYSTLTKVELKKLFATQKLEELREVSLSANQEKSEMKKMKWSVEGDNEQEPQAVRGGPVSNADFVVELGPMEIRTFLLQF

[14] = Clearance in mouse; assay type: ADME, organism-based; settings: in vivo
[15] = Protein binding in human plasma assessed as unbound fraction at 10 uM after 6 hrs by LC-MS/MS analysis; assay type: ADME, cell-free; summary of the method: as §2
[16] = Protein binding in rat plasma assessed as bound fraction at 10 uM after 6 hrs by LC-MS/MS analysis; assay type: ADME, cell-free; settings: read-out: PPB (converted); summary of the method: as §2

Structure (SMILES): CCOC(=O)c1ccc(-n2c(/C=C3\OC(=O)c4c3cc(C)[nH]c4=O)ccc2CO)cc1
- metabolised at 1 h, 1 µM [1]: 95.2%
- metabolised at 1 h, 1 µM [2]: 96.3%
- Activity [3]: Active
- Activity [4]: Active
- IC50 [5]: 0.56 µM
- inhibition [6]: inactive
- Activity [7]: 63%
- remaining at 6 h, 10 µM [8]: 15%
- Ki [9]: 29.9 µM
- Ratio IC50 [10]: 4
- half-life at 1 µM [11]: 9 min
- CLint [12]: 54.4 µL/min/mg
- IC50 [13]: 41.2 µM
- clearance [14]: 60.3 mL/min/kg
- fraction unbound at 6 h, 10 µM [15]: 0.107
- fraction unbound at 6 h, 10 µM [16]: 0.0156
